Drawing on ChEMBL document CHEMBL4130602, “Rearranged Phloroglucinol-Monoterpenoid Adducts from Callistemon rigidus” (J Nat Prod, 2018), this text covers IC50 for ten compounds.

In general, IC50 refers to the concentration that inhibits the measured activity by half.

The test system of the assay is RAW264.7. In words: Antiinflammatory activity in mouse RAW264.7 cells assessed as inhibition of LPS-induced nitric oxide production pretreated for 1 hr followed by LPS stimulation measured after 24 hrs by griess assay. It counts as functional, cell-based. An outline of the steps: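 Compound added 1 h before lipopolysaccharide, then 24 h incubation. Culture supernatant mixed with Griess reagent, 10 min at room temperature; absorbance read at 550 nm, nitrite quantified from NaNO2 standard curve. Run in triplicate.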
Background: Nitrite, measured by Griess reagent, commonly stands in for NO production.
With `CC[C@H](C)C(=O)c1c(O)cc(OC)c2c1O[C@]1(C)C=C[C@@H](C(C)C)C[C@H]21`, the 50% inhibitory concentration (IC50) was over 50 µM.
Regarding `COc1cc(O)c(C(=O)CC(C)C)c2c1[C@H]1C[C@H](C(C)C)C=C[C@@]1(C)O2`, the IC50 is over 50 µM.
For `COc1cc(O)c(C(=O)C(C)C)c2c1[C@H]1C[C@H](C(C)C)C=C[C@@]1(C)O2`, the IC50 was over 50 µM.
In the case of `CC[C@H](C)C(=O)c1c(O)cc(OC)c2c1O[C@@]1(C)[C@@H]2C[C@H](C(C)C)[C@H]1C=O`, the concentration for half-maximal inhibition (IC50) was determined as 15.3 µM.
As for `CC[C@H](C)C(=O)c1c(O)cc(OC)c2c1O[C@@]1(C)[C@@H]2C[C@H](C(C)C)[C@H]2O[C@H]21`, the half-inhibitory concentration (IC50) was over 50 µM.
With `COc1ccc2c(c1)c(CC(=O)O)c(C)n2C(=O)c1ccc(Cl)cc1` [INDOMETHACIN], the half-maximal inhibitory concentration (IC50) was found to be 21.1 µM.
`COc1cc(O)c(C(=O)C(C)C)c2c1[C@H]1C[C@H](C(C)C)[C@H]3O[C@H]3[C@@]1(C)O2`: the half-inhibitory concentration (IC50) is over 50 µM.
On to `COc1cc(O)c(C(=O)CC(C)C)c2c1[C@@H]1C[C@H](C(C)C)C=C[C@]1(C)O2`, for which the concentration for half-maximal inhibition (IC50) was over 50 µM.
As for `COc1cc(O)c(C(=O)C(C)C)c2c1[C@@H]1[C@@H](C(C)C)CC=C(C)[C@@H]1O2`, the 50% inhibitory concentration (IC50) was over 50 µM.
The same measure for `COc1cc(O)c(C(=O)C(C)C)c2c1[C@H]1C[C@H](C(C)C)[C@@H](C=O)[C@@]1(C)O2`: 17.7 µM.
